Data taken from ChEMBL document CHEMBL2057168, “(1aR,5aR)1a,3,5,5a-Tetrahydro-1H-2,3-diaza-cyclopropa[a]pentalene-4-carboxylic acid (MK-1903): a potent GPR109a agonist that lowers free fatty acids in humans” (J Med Chem, 2012).
Calls of active or inactive are those of the source. No cut-off for these calls is given here.

What was measured:
[1] = Tmax in human at 50 mg, po BID administered on day 1 followed by 2-day wash out period after which dosing continued up to day 11 measured on day 4; assay type: ADME, organism-based; settings: in vivo
In short: (§1)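 Double-blind, placebo-controlled, randomized multiple oral dose study in healthy male volunteers (cohorts of eight; six active, two placebo). Dose given on day 1, then a two-day washout, then dosing days 4–11; for the QD arm, subjects were titrated over days 1–4. Venous plasma sampled predose and 0.5, 1, 1.5, 2, 4, 6, 8, 10, 12 h postdose on days 1, 4 and 11. Tmax reported as median (min–max).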

[2] = Cmax in human at 100 mg, po BID administered on day 1 followed by 2-day wash out period after which dosing continued up to day 11 measured on day 11; assay type: ADME, organism-based; design: dose 100 mg, route oral; settings: in vivo
In short: (§2)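 Double-blind, placebo-controlled, randomized dose-escalation study in healthy male volunteers, six cohorts of eight (six active, two placebo). Oral dose on day 1, two-day washout, then dosing days 4–11; the 200 mg qd cohort was titrated over days 1–4. Venous blood taken predose and at 0.5–12 h on days 1, 4 and 11; plasma drug measured. τ 12 h (bid), 24 h (qd), 8 h (tid), 6 h (qid).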

Mus musculus [3] = assay: Dose normalized AUC in po dosed mouse; assay type: ADME, organism-based; settings: in vivo
Homo sapiens [4] = assay: Toxicity in human assessed as occurrence of flushing at 5 to 200 mg, po administered as single dose; assay type: organism-based; settings: in vivo
Homo sapiens [5] = assay: Toxicity in po dosed human assessed as occurrence of flushing administered as single dose; assay type: organism-based; settings: in vivo
In short: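 Healthy human volunteers received single oral doses. Flushing was recorded as a subject-reported adverse event and scored with a flushing symptoms questionnaire. It was compared qualitatively against a 1 g Niaspan dose.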

Homo sapiens [6] = assay: Toxicity in human assessed as occurrence of flushing at 10 to >10 mg administered as single dose; assay type: organism-based; settings: in vivo
In short: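 Healthy volunteers scored subject-reported flushing with a flushing symptoms questionnaire after single oral doses and during repeat divided daily dosing.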

Homo sapiens [7] = assay: Antidyslipidemic activity in dyslipidemia patient assessed as decrease in free fatty acid level at 150 mg administered TID during four week study; assay type: functional, organism-based
[8] = Tmax in human at 150 mg, po BID administered on day 1 followed by 2-day wash out period after which dosing continued up to day 11 measured on day 1; assay type: ADME, organism-based; settings: in vivo; in short: as §1
[9] = Cmax in human at 50 mg, po BID administered on day 1 followed by 2-day wash out period after which dosing continued up to day 11 measured on day 11; assay type: ADME, organism-based; design: dose 50 mg, route oral; settings: in vivo
In short: (§3)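 Healthy male volunteers took part in a double-blind, randomized, placebo-controlled dose-escalation study, with cohorts of 8 (6 on drug, 2 on placebo). Each subject got an oral dose on day 1, then a 2-day washout, then dosing on days 4–11. The 200 mg qd group was titrated over days 1–4. Venous plasma was sampled predose and 0.5–12 h postdose on days 1, 4 and 11, and predose on days 5–10 for troughs.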

Homo sapiens [10] = assay: Activation of GPR109a receptor in po dosed human assessed as PGD2 metabolite level in urine; assay type: functional, organism-based
[11] = Tmax in human at 150 mg, po BID administered on day 1 followed by 2-day wash out period after which dosing continued up to day 11 measured on day 4; assay type: ADME, organism-based; settings: in vivo; in short: as §1
[12] = Cmax in human at 150 mg, po TID administered on day 1 followed by 2-days wash out period after which dosing continued up to day 11 measured on day 1; assay type: ADME, organism-based; design: dose 150 mg, route oral; settings: in vivo; in short: as §3
[13] = Apparent half life in human at 175 mg, po QID administered on day 1 followed by 2-days wash out period after which dosing continued up to day 11 measured on day 11; assay type: ADME, organism-based; settings: in vivo, read-out: t1/2(app) (converted); in short: as §2
[14] = Tmax in human at 150 mg, po TID administered on day 1 followed by 2-days wash out period after which dosing continued up to day 11 measured on day 11; assay type: ADME, organism-based; settings: in vivo; in short: as §1
[15] = Cmin in human at 150 mg, po BID administered on day 1 followed by 2-day wash out period after which dosing continued up to day 11 measured on day 11 at 12 hrs; assay type: ADME, organism-based; settings: in vivo, read-out: Cmin; in short: as §3
[16] = Cmax in human at 150 mg, po BID administered on day 1 followed by 2-day wash out period after which dosing continued up to day 11 measured on day 11; assay type: ADME, organism-based; design: dose 150 mg, route oral; settings: in vivo; in short: as §3
[17] = AUC (0 to 12 hrs) in human at 150 mg, po BID administered on day 1 followed by 2-day wash out period after which dosing continued up to day 11 measured on day 4; assay type: ADME, organism-based; design: dose 150 mg, time < 12 hr, route oral; settings: plasma; in short: as §2
Homo sapiens [18] = assay: Cmin in human at 50 mg, po BID administered on day 1 followed by 2-day wash out period after which dosing continued up to day 11 measured on day 1 at 12 hrs; assay type: ADME, organism-based; settings: in vivo, BLD = below limit of detection; in short: as §3
[19] = Cmax in human at 175 mg, po QID administered on day 1 followed by 2-days wash out period after which dosing continued up to day 11 measured on day 4; assay type: ADME, organism-based; design: dose 175 mg, route oral; settings: in vivo; in short: as §3
[20] = AUC (0 to 8 hrs) in human at 150 mg, po TID administered on day 1 followed by 2-days wash out period after which dosing continued up to day 11 measured on day 11; assay type: ADME, organism-based; design: time < 8 hr, dose 150 mg, route oral; settings: plasma; in short: as §2
[21] = Cmin in human at 100 mg, po BID administered on day 1 followed by 2-day wash out period after which dosing continued up to day 11 measured on day 4 at 12 hrs; assay type: ADME, organism-based; settings: in vivo, read-out: Cmin; in short: as §3
[22] = Tmax in human at titreated po dose administered from day 1 to 4 followed by 200 mg, po QD administered up to day 11 measured on day 4; assay type: ADME, organism-based; settings: in vivo; in short: as §1
[23] = Cmin in human at 175 mg, po QID administered on day 1 followed by 2-days wash out period after which dosing continued up to day 11 measured on day 4 at 6 hrs; assay type: ADME, organism-based; settings: in vivo, read-out: Cmin; in short: as §3
[24] = Oral bioavailability in dog; assay type: ADME, organism-based, Canis lupus familiaris; settings: in vivo
[25] = AUC (0 to 8 hrs) in human at 150 mg, po TID administered on day 1 followed by 2-days wash out period after which dosing continued up to day 11 measured on day 1; assay type: ADME, organism-based; design: time < 8 hr, dose 150 mg, route oral; settings: plasma
In short: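 Healthy male volunteers, double-blind placebo-controlled randomized dose escalation; cohorts of eight (six active, two placebo). Oral dose on day 1, two-day washout, then dosing days 4–11. Venous blood predose and 0.5, 1, 1.5, 2, 4, 6, 8, 10, 12 h postdose on days 1, 4 and 11 for plasma drug; dosing interval (τ) 12 h for BID, 8 h for TID; Ctrough taken at end of interval.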

[26] = AUC (0 to 24 hrs) in human at titreated po dose administered from day 1 to 4 followed by 200 mg, po QD administered up to day 11 measured on day 11; assay type: ADME, organism-based; design: time < 24 hr, dose 200 mg, route oral; settings: plasma; in short: as §2
Mus musculus [27] = assay: Dose normalized Cmax in po dosed mouse; assay type: ADME, organism-based; settings: in vivo
Cytochrome P450 3A4 = Cytochrome P450 3A4 (Homo sapiens, UniProt P08684); assay: Activity at CYP3A4; assay type: ADME
Homo sapiens [28] = assay: Antidyslipidemic activity in dyslipidemia patient assessed as change in triglyceride level at 150 mg administered TID during four week study relative to control; assay type: functional
[29] = Plasma clearance in Sprague-Dawley rat at 2 mg/kg, iv; assay type: ADME, organism-based; design: dose 2 mg/kg, route intravenous
In short: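 Male Sprague-Dawley rats were dosed at 10 mg/kg po or 2 mg/kg iv in 80% PEG400/20% phosphate-buffered saline, fasted overnight before the oral dose. Jugular blood was sampled serially from 0.25 to 21 h over 24 h, and heparinized plasma was prepared. Drug was assayed by HPLC/MS/MS (quantitation range 1–2000 ng/mL).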

Cytochrome P450 3A4, sequence (P08684 whole entry): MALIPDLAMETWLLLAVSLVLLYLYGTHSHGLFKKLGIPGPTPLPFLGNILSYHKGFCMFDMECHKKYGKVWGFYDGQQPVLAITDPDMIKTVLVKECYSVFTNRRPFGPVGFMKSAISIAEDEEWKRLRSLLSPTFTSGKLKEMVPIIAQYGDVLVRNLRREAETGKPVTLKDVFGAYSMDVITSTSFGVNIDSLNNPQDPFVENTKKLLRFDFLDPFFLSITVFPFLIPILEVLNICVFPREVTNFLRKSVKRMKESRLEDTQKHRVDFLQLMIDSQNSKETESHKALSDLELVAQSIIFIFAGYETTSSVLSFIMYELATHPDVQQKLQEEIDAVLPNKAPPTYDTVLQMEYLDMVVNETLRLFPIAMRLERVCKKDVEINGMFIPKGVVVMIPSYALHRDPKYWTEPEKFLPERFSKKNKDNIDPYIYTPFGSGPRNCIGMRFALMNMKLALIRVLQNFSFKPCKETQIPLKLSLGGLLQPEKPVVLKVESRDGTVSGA

For `O=C(O)c1n[nH]c2c1C[C@H]1C[C@@H]21`, the Tmax [1] was 1.25 h, the Cmax [2] was 32.5 nM and the AUC/dose (Mus musculus [3]) was 4.1 µM·kg·h/mg. For the same molecule, the Activity (Homo sapiens [4]) was “Toxic”, the MTD (Homo sapiens [5]) was 200 mg and the Activity (Homo sapiens [6]) was “Toxic”. The Activity (Homo sapiens [7]) was “Active”, the Tmax [8] was 1.25 h and the Cmax [9] was 16.2 nM. The Activity (Homo sapiens [10]) was “Dose-dependent effect”, the Tmax [11] was 1.5 h and the Cmax [12] was 48.4 µM. It also gave a half-life [13] of 360 min, a Tmax [14] of 1 h and a concentration at 12 h [15] of 0.208 nM. The Cmax [16] was 27.7 nM, the AUC at 12 h [17] was 0.0803 µM·h and the Cmin (Homo sapiens [18]) was “BLD”. The Cmax [19] was 49.9 nM, the AUC at 8 h [20] was 0.0879 µM·h and the concentration at 12 h [21] was 0.083 nM. The Tmax [22] was 1.5 h, the concentration at 6 h [23] was 2.92 nM and the bioavailability [24] was 100%. The AUC at 8 h [25] was 0.102 µM·h, the AUC at 24 h [26] was 0.119 µM·h and the Cmax/dose (Mus musculus [27]) was 3.5 µM·kg/mg. For the same molecule, the Activity (Cytochrome P450 3A4) was “Not Active”, the Activity (Homo sapiens [28]) was -10.3% and the clearance [29] was 17 mL/min/kg.
